Reference: ChEMBL document CHEMBL1145884, “Synthesis and biological activity of novel 1beta-methylcarbapenems with oxyiminopyrrolidinylamide moiety” (2003)
≈ marks a conversion by molar mass, not a printed value.

Experiments:
Klebsiella aerogenes = assay: Antibacterial activity against Klebsiella aerogenes 1522E; type: functional
Outline: (§1)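 MIC was determined by agar dilution on Mueller–Hinton medium.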

Pseudomonas aeruginosa [1] = assay: Antibacterial activity against Pseudomonas aeruginosa 9027; type: functional; outline: as §1
Pseudomonas aeruginosa [2] = assay: Antibacterial activity against Pseudomonas aeruginosa 1771M; type: functional; outline: as §1
Staphylococcus aureus [3] = assay: Antibacterial activity against Staphylococcus aureus 503; type: functional
Staphylococcus aureus [4] = assay: Antibacterial activity against Staphylococcus aureus 285; type: functional
Escherichia coli [5] = assay: Antibacterial activity against Escherichia coli 078; type: functional; outline: as §1
Enterobacter cloacae [6] = assay: Antibacterial activity against Enterobacter cloacae 1321E; type: functional; outline: as §1
Pseudomonas aeruginosa [7] = assay: Antibacterial activity against Pseudomonas aeruginosa 1592E
[8] = Compound was evaluated for its relative half life of hydrolysis to meropenem by partially purified porcine renal dihydropeptidase-I (DHP-I); type: functional; conditions: Sus scrofa
Salmonella typhimurium [9] = assay: Antibacterial activity against Salmonella Typhimurium; type: functional, Salmonella enterica subsp. enterica serovar Typhimurium; conditions: Salmonella enterica; outline: as §1
Streptococcus pyogenes = assay: Antibacterial activity against Streptococcus pyogenes 308A; type: functional
Staphylococcus aureus [10] = assay: Antibacterial activity against Staphylococcus aureus SG 511; type: functional
Escherichia coli [11] = assay: Antibacterial activity against Escherichia coli 1507E; type: functional; outline: as §1
Klebsiella pneumoniae [12] = assay: Compound was evaluated for its antibacterial activity against Klebsiella pneumoniae 5 ESBL; type: functional
Klebsiella pneumoniae [13] = assay: Compound was evaluated for its antibacterial activity against Klebsiella pneumoniae 4 ESBL; type: functional
Klebsiella pneumoniae [14] = assay: Compound was evaluated for its antibacterial activity against Klebsiella pneumoniae 1 ESBL; type: functional
Klebsiella pneumoniae [15] = assay: Compound was evaluated for its antibacterial activity against Klebsiella pneumoniae 2 ESBL; type: functional
Salmonella typhimurium [16] = assay: Compound was evaluated for its antibacterial activity against Salmonella Typhimurium 1; type: functional, Salmonella enterica subsp. enterica serovar Typhimurium; conditions: Salmonella enterica
Escherichia coli [17] = assay: Compound was evaluated for its antibacterial activity against Escherichia coli 0157:H7; type: functional
Salmonella enteritidis [18] = assay: Compound was evaluated for its antibacterial activity against […] enteritidis 1; type: functional, Salmonella enterica subsp. enterica serovar Enteritidis; conditions: Salmonella enterica
Escherichia coli [19] = assay: Compound was evaluated for its antibacterial activity against Escherichia coli ATCC 25922; type: functional
Salmonella enteritidis [20] = assay: Compound was evaluated for its antibacterial activity against […] enteritidis 2; type: functional, Salmonella enterica subsp. enterica serovar Enteritidis; conditions: Salmonella enterica
Escherichia coli [21] = assay: Compound was evaluated for its antibacterial activity against Escherichia coli DC 0; type: functional
Klebsiella pneumoniae [22] = assay: Compound was evaluated for its antibacterial activity against Klebsiella pneumoniae
Escherichia coli [23] = assay: Compound was evaluated for its antibacterial activity against Escherichia coli CCARM 1113 MDR; type: functional
Escherichia coli [24] = assay: Compound was evaluated for its antibacterial activity against Escherichia coli CCARM 1108 MDR; type: functional
Shigella sonnei = assay: Compound was evaluated for its antibacterial activity against Shigella sonnei ATCC 9290; type: functional
Klebsiella pneumoniae [25] = assay: Compound was evaluated for its antibacterial activity against Klebsiella pneumoniae 9 ESBL; type: functional
Enterobacter cloacae [26] = assay: Compound was evaluated for its antibacterial activity against Enterobacter cloacae P99; type: functional
Pseudomonas aeruginosa [27] = assay: Compound was evaluated for its antibacterial activity against Pseudomonas aeruginosa 2 MDR; type: functional
Escherichia coli [28] = assay: Compound was evaluated for its antibacterial activity against Escherichia coli CCARM 1111 MDR; type: functional
Klebsiella pneumoniae [29] = assay: Compound was evaluated for its antibacterial activity against Klebsiella pneumoniae 6 ESBL; type: functional
Klebsiella oxytoca = assay: Compound was evaluated for its antibacterial activity against Klebsiella oxytoca 1082E; type: functional
Escherichia coli [30] = assay: Compound was evaluated for its antibacterial activity against Escherichia coli CCARM 1116 MDR; type: functional
Escherichia coli [31] = assay: Compound was evaluated for its antibacterial activity against Escherichia coli CCARM 1114 MDR; type: functional
Pseudomonas aeruginosa [32] = assay: Compound was evaluated for its antibacterial activity against Pseudomonas aeruginosa 1 MDR; type: functional
Klebsiella pneumoniae [33] = assay: Compound was evaluated for its antibacterial activity against Klebsiella pneumoniae 3 ESBL; type: functional
Shigella flexneri = assay: Compound was evaluated for its antibacterial activity against Shigella flexneri ATCC 9199; type: functional
Pseudomonas aeruginosa [34] = assay: Compound was evaluated for its antibacterial activity against Pseudomonas aeruginosa 3 MDR; type: functional
Salmonella typhimurium [35] = assay: Compound was evaluated for its antibacterial activity against Salmonella Typhimurium; type: functional, Salmonella enterica subsp. enterica serovar Typhimurium; conditions: Salmonella enterica
Escherichia coli [36] = assay: Compound was evaluated for its antibacterial activity against Escherichia coli DC 2; type: functional
Salmonella enteritidis [37] = assay: Compound was evaluated for its antibacterial activity against […] enteritidis; type: functional, Salmonella enterica subsp. enterica serovar Enteritidis; conditions: Salmonella enterica
Pseudomonas aeruginosa [38] = assay: Compound was evaluated for its antibacterial activity against Pseudomonas aeruginosa ATCC 27853; type: functional
Klebsiella pneumoniae [39] = assay: Compound was evaluated for its antibacterial activity against Klebsiella pneumoniae; remark: listed apart in the source
Escherichia coli [40] = assay: Compound was evaluated for its antibacterial activity against Escherichia coli TEM; type: functional
Salmonella enteritidis [41] = assay: Compound was evaluated for its antibacterial activity against […] enteritidis 3; type: functional, Salmonella enterica subsp. enterica serovar Enteritidis; conditions: Salmonella enterica
Escherichia coli [42] = assay: Compound was evaluated for its antibacterial activity against Escherichia coli CCARM 1110 MDR; type: functional
Salmonella typhimurium [43] = assay: Compound was evaluated for its antibacterial activity against Salmonella Typhimurium 2; type: functional, Salmonella enterica subsp. enterica serovar Typhimurium; conditions: Salmonella enterica
Escherichia coli [44] = assay: Compound was evaluated for its antibacterial activity against Escherichia coli CCARM 1112 MDR; type: functional
Escherichia coli [45] = assay: Compound was evaluated for its antibacterial activity against Escherichia coli CCARM 1115 MDR; type: functional
Escherichia coli [46] = assay: Compound was evaluated for its antibacterial activity against Escherichia coli CCARM 1109 MDR; type: functional
Klebsiella pneumoniae [47] = assay: Compound was evaluated for its antibacterial activity against Klebsiella pneumoniae 10 ESBL; type: functional
Escherichia coli [48] = assay: Compound was evaluated for its antibacterial activity against Escherichia coli CCARM 1117 MDR; type: functional

C[C@@H](O)[C@H]1C(=O)N2C(C(=O)O)=C(SCCNC=N)C[C@H]12 [IMIPENEM ANHYDROUS]
MIC (Klebsiella aerogenes): 0.391 µg/mL (≈ 1.31 µM)
MIC (Pseudomonas aeruginosa [1]): 0.781 µg/mL (≈ 2.61 µM)
MIC (Pseudomonas aeruginosa [2]): 0.195 µg/mL (≈ 0.651 µM)
MIC (Staphylococcus aureus [3]): 0.013 µg/mL (≈ 0.0434 µM)
MIC (Staphylococcus aureus [4]): 0.025 µg/mL (≈ 0.0835 µM)
MIC (Escherichia coli [5]): 0.195 µg/mL (≈ 0.651 µM)
MIC (Enterobacter cloacae [6]): 0.195 µg/mL (≈ 0.651 µM)
MIC (Pseudomonas aeruginosa [7]): 0.781 µg/mL (≈ 2.61 µM)
relative t1/2 (DHP-I hydrolysis vs meropenem) [8]: 0.17
MIC (Salmonella typhimurium [9]): 0.781 µg/mL (≈ 2.61 µM)
MIC (Streptococcus pyogenes): 0.007 µg/mL (≈ 0.0234 µM)
MIC (Staphylococcus aureus [10]): 0.025 µg/mL (≈ 0.0835 µM)
MIC (Escherichia coli [11]): 0.195 µg/mL (≈ 0.651 µM)

C[C@@H](O)[C@H]1C(=O)N2C(C(=O)O)=C(S[C@@H]3CN[C@H](C(=O)N(C)C)C3)[C@H](C)[C@H]12 [MEROPENEM]
MIC (Klebsiella pneumoniae [12]): 0.016 µg/mL (≈ 0.0417 µM)
MIC (Klebsiella pneumoniae [13]): 0.016 µg/mL (≈ 0.0417 µM)
MIC (Klebsiella pneumoniae [14]): 0.03 µg/mL (≈ 0.0782 µM)
MIC (Klebsiella pneumoniae [15]): 0.03 µg/mL (≈ 0.0782 µM)
MIC (Salmonella typhimurium [16]): 0.03 µg/mL (≈ 0.0782 µM)
MIC (Escherichia coli [17]): 0.03 µg/mL (≈ 0.0782 µM)
MIC (Salmonella enteritidis [18]): 0.016 µg/mL (≈ 0.0417 µM)
MIC (Escherichia coli [19]): 0.016 µg/mL (≈ 0.0417 µM)
MIC (Salmonella enteritidis [20]): 0.016 µg/mL (≈ 0.0417 µM)
MIC (Klebsiella aerogenes): 0.049 µg/mL (≈ 0.128 µM)
MIC (Pseudomonas aeruginosa [1]): 0.195 µg/mL (≈ 0.509 µM)
MIC (Escherichia coli [21]): 0.03 µg/mL (≈ 0.0782 µM)
MIC (Klebsiella pneumoniae [22]): 0.06 µg/mL (≈ 0.156 µM)
MIC (Escherichia coli [23]): 0.03 µg/mL (≈ 0.0782 µM)
MIC (Escherichia coli [24]): 0.03 µg/mL (≈ 0.0782 µM)
MIC (Shigella sonnei): 0.03 µg/mL (≈ 0.0782 µM)
MIC (Klebsiella pneumoniae [25]): 0.03 µg/mL (≈ 0.0782 µM)
MIC (Enterobacter cloacae [26]): 0.03 µg/mL (≈ 0.0782 µM)
MIC (Pseudomonas aeruginosa [2]): 0.049 µg/mL (≈ 0.128 µM)
MIC (Pseudomonas aeruginosa [27]): 8 µg/mL (≈ 20.9 µM)
MIC (Escherichia coli [28]): 0.016 µg/mL (≈ 0.0417 µM)
MIC (Klebsiella pneumoniae [29]): 0.03 µg/mL (≈ 0.0782 µM)
MIC (Klebsiella oxytoca): 0.06 µg/mL (≈ 0.156 µM)
MIC (Escherichia coli [30]): 0.03 µg/mL (≈ 0.0782 µM)
MIC (Escherichia coli [31]): 0.03 µg/mL (≈ 0.0782 µM)
MIC (Staphylococcus aureus [3]): 0.098 µg/mL (≈ 0.256 µM)
MIC (Pseudomonas aeruginosa [32]): 1 µg/mL (≈ 2.61 µM)
MIC (Klebsiella pneumoniae [33]): 0.06 µg/mL (≈ 0.156 µM)
MIC (Staphylococcus aureus [4]): 0.195 µg/mL (≈ 0.509 µM)
MIC (Escherichia coli [5]): 0.025 µg/mL (≈ 0.0652 µM)
MIC (Shigella flexneri): 0.03 µg/mL (≈ 0.0782 µM)
MIC (Pseudomonas aeruginosa [34]): 8 µg/mL (≈ 20.9 µM)
MIC (Enterobacter cloacae [6]): 0.025 µg/mL (≈ 0.0652 µM)
MIC (Pseudomonas aeruginosa [7]): 0.195 µg/mL (≈ 0.509 µM)
MIC (Salmonella typhimurium [35]): 0.03 µg/mL (≈ 0.0782 µM)
MIC (Escherichia coli [36]): 0.03 µg/mL (≈ 0.0782 µM)
MIC (Salmonella enteritidis [37]): 0.016 µg/mL (≈ 0.0417 µM)
MIC (Pseudomonas aeruginosa [38]): 0.5 µg/mL (≈ 1.3 µM)
MIC (Klebsiella pneumoniae [39]): 0.06 µg/mL (≈ 0.156 µM)
MIC (Escherichia coli [40]): 0.016 µg/mL (≈ 0.0417 µM)
relative t1/2 (DHP-I hydrolysis vs meropenem) [8]: 1
MIC (Salmonella typhimurium [9]): 0.049 µg/mL (≈ 0.128 µM)
MIC (Streptococcus pyogenes): 0.013 µg/mL (≈ 0.0339 µM)
MIC (Salmonella enteritidis [41]): 0.03 µg/mL (≈ 0.0782 µM)
MIC (Escherichia coli [42]): 0.016 µg/mL (≈ 0.0417 µM)
MIC (Salmonella typhimurium [43]): 0.016 µg/mL (≈ 0.0417 µM)
MIC (Escherichia coli [44]): 0.016 µg/mL (≈ 0.0417 µM)
MIC (Escherichia coli [45]): 0.016 µg/mL (≈ 0.0417 µM)
MIC (Escherichia coli [46]): 0.03 µg/mL (≈ 0.0782 µM)
MIC (Staphylococcus aureus [10]): 0.195 µg/mL (≈ 0.509 µM)
MIC (Escherichia coli [11]): 0.025 µg/mL (≈ 0.0652 µM)
MIC (Klebsiella pneumoniae [47]): 0.016 µg/mL (≈ 0.0417 µM)
MIC (Escherichia coli [48]): 0.03 µg/mL (≈ 0.0782 µM)
